3 molecules from ChEMBL document CHEMBL1921783, “Hypoxia activated prodrugs of a 9-aza-anthrapyrazole derivative that has promising anticancer activity” (J Med Chem, 2011) can be followed below.

Counter-ions that a name gives are not always drawn. Calls of active or inactive are those of the source. The calls are words filed in the database; no cut-off is given here.

The subject of assay [1] is Nucleic Acid. Briefly: Binding affinity to DNA assessed as increase in hypochromicity by UV-spectroscopic analysis without compound pretreatment with CYP450. Type of assay: nucleic-acid assay. In outline: (§1)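 UV absorbance scans of compound recorded with sequentially increasing DNA concentrations; binding judged from hypochromicity and bathochromic shift. CYP450 pretreatment where applicable: incubation with rat liver S-9 fraction in 1% O2, 2 h, 37 °C, proteins precipitated with ethanol, supernatant after centrifugation used.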

The test system of assay [2] is LoVo. Briefly: Cytotoxicity against human LoVo cells under hypoxic condition assessed as growth inhibition after 74 hrs by sulforhodamine B assay. It counts as functional, cell-based. In a few lines: (§2)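 Cells grown in 96-well plates for 74 h across a range of test concentrations; growth measured by sulforhodamine B staining and IC50 taken as 50% inhibition of growth. Hypoxic arm held in an anaerobic chamber flushed with 95% N2/5% CO2; oxic arm in oxygen-rich conditions.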
(In general: The SRB assay estimates cell density from bound dye.)

The subject of assay [3] is MCF7. The experiment in a line: Cytotoxicity against doxorubicin-sensitive human MCF7 cells under hypoxic condition assessed as growth inhibition after 74 hrs by sulforhodamine B assay. It counts as functional, cell-based. To be noted: MCF7, 74 h. In a few lines: as §2
Assay [4] relates to LoVo. The experiment in a line: Cytotoxicity against human LoVo cells under oxic condition assessed as growth inhibition after 74 hrs by sulforhodamine B assay. It counts as functional, cell-based. In a few lines: as §2
Assay [5] has as its system Nucleic Acid. The experiment in a line: Binding affinity to DNA assessed as increase in hypochromicity by UV-spectroscopic analysis with compound pretreatment with CYP450. Type of assay: nucleic-acid assay. In outline:
as §1

Assay [6] concerns MCF7. Briefly: Cytotoxicity against doxorubicin-resistant human MCF7 cells under hypoxic condition assessed as growth inhibition after 74 hrs by sulforhodamine B assay. To be noted: MCF7, 74 h. Type of assay: functional, cell-based. In a few lines:
as §2

In assay [7] the target is DNA topoisomerase 2-alpha (Homo sapiens) (UniProt P11388). Briefly: Inhibition of DNA topoisomerase 2-mediated DNA fragmentation at 10 uM pretreated with 1% O2 for 2 hrs measured by gel electrophoresis analysis. In outline:
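Before the Topo II assay, compound incubated with rat liver S-9 fraction in 1% O2 or normal air for 2 h at 37 °C. Proteins were precipitated with ethanol and the sample centrifuged; the supernatant was then tested for inhibition of Topo II DNA fragmentation by gel electrophoresis.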

Assay [8] relates to MCF7. Briefly: Cytotoxicity against doxorubicin-resistant human MCF7 cells under oxic condition assessed as growth inhibition after 74 hrs by sulforhodamine B assay. It counts as functional, cell-based. To be noted: MCF7, 74 h. In a few lines:
as §2

Assay [9] deals with Nucleic Acid. Briefly: Binding affinity to DNA assessed as bathochromic shift by UV-spectroscopic analysis with compound pretreatment with CYP450. Type of assay: nucleic-acid assay. In a few lines: as §1
The test system of assay [10] is Nucleic Acid. The experiment in a line: Displacement of ethidium bromide from DNA at 50 uM by fluorometric analysis. It counts as nucleic-acid assay. In a few lines: (§3)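 Fluorescence read-out of ethidium bromide displacement from DNA; IC50 is concentration reducing ethidium bromide binding by 50%; tested up to 50 μM.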
Assay [11] has as its target DNA topoisomerase 2-alpha (Homo sapiens) (UniProt P11388). Briefly: Inhibition of DNA topoisomerase 2-mediated DNA fragmentation at 50 uM by gel electrophoresis analysis. In outline:
(§4)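 Topo II incubated with DNA and compound; products resolved by gel electrophoresis, with intact DNA as a single band and Topo II fragmentation giving multiple bands.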

The test system of assay [12] is MCF7. The experiment in a line: Cytotoxicity against doxorubicin-sensitive human MCF7 cells under oxic condition assessed as growth inhibition after 74 hrs by sulforhodamine B assay. Type of assay: functional, cell-based. To be noted: MCF7, 74 h. In a few lines:
as §2

The target of assay [13] is DNA topoisomerase 2-alpha (Homo sapiens) (UniProt P11388). The experiment in a line: Inhibition of DNA topoisomerase 2-mediated DNA fragmentation at 10 uM by gel electrophoresis analysis. In a few lines:
as §4

The target in assay [14] is Nucleic Acid. Briefly: Displacement of ethidium bromide from DNA by fluorometric analysis. It counts as nucleic-acid assay. In outline: as §3

Chain of DNA topoisomerase 2-alpha (Homo sapiens) (P11388 whole entry, the tested form may be a part): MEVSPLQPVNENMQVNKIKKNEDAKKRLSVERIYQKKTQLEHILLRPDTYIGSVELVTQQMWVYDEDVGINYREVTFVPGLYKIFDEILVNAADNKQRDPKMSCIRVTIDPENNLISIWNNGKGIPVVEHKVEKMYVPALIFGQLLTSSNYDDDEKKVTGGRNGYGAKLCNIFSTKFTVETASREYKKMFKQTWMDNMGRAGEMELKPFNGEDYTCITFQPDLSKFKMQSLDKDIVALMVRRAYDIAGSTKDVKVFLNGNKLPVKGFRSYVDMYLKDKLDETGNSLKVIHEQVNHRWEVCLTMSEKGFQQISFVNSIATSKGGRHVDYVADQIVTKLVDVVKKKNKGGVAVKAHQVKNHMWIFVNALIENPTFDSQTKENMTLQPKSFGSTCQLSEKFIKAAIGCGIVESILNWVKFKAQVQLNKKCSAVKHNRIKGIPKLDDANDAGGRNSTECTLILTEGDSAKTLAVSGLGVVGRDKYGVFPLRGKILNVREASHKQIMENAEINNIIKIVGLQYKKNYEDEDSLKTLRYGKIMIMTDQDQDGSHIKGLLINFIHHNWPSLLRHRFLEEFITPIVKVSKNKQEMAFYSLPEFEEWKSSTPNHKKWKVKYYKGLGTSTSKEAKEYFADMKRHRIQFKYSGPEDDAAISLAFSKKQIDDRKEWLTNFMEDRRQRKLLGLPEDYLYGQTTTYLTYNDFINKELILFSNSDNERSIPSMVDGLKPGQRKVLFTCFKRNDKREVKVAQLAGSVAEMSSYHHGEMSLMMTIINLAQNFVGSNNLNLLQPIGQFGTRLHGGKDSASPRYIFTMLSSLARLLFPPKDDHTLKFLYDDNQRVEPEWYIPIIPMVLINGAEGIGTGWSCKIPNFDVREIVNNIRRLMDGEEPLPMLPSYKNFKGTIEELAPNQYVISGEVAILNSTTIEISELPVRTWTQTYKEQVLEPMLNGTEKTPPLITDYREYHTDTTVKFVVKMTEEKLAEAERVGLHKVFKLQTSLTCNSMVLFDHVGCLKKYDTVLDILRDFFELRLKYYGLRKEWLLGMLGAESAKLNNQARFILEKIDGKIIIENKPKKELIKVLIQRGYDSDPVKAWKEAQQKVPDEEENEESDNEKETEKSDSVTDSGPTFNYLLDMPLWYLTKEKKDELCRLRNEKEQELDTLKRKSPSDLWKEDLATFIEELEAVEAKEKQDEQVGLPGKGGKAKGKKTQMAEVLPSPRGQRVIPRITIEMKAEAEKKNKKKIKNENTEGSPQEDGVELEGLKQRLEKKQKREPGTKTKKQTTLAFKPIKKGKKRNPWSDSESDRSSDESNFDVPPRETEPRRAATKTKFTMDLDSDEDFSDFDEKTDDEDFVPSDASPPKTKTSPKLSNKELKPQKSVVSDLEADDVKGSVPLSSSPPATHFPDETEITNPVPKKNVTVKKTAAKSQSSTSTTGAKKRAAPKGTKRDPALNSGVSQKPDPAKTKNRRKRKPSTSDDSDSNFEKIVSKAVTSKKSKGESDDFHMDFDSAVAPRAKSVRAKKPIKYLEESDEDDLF

As to `C[N+](C)([O-])CCNc1ccc2c3c(nn2CC[N+](C)(C)[O-])-c2cnccc2C(=O)c13`, the result in the assay on Nucleic Acid [1] and with Nucleic Acid [10] was inactive. The IC50 (as a rule, the concentration needed to halve the response being measured) with LoVo [2] was 1.5 µM; with MCF7 [3] it was 5 µM; with LoVo [4], greater than 25 µM; in the assay on MCF7 [6], 1.3 µM; in the assay with MCF7 [8] it was greater than 25 µM; in the assay on MCF7 [12], greater than 25 µM. Besides, the outcome with Nucleic Acid [5] and in the assay with Nucleic Acid [9] was Active. Besides, in assay [7], the inhibition entry was “Active”. Also, the inhibition entry in [11] was “inactive”.
For `CN(C)CCNc1ccc2c3c(nn2CCN(C)C)-c2cnccc2C(=O)c13`, the IC50 in the assay on LoVo [2] was determined as 3.3 µM; in the assay with MCF7 [3], 4 µM; with LoVo [4], 1.3 µM; on Nucleic Acid [14], 6.8 µM; in the assay with MCF7 [6], 1.2 µM; with MCF7 [8], 1 µM. For the same molecule, in the assay on MCF7 [12], the IC50 was found to be 0.9 µM. For the same molecule, the inhibition result in assay [13] and in [7] was “Active” each time.
As for `O=C1c2c(O)ccc(O)c2C(=O)c2c(NCCNCCO)ccc(NCCNCCO)c21` [MITOXANTRONE HYDROCHLORIDE], the 50% inhibitory concentration (IC50) in the assay on LoVo [2] was 0.9 µM; with MCF7 [3] it was 1 µM; in the assay with LoVo [4] it was 0.1 µM; at Nucleic Acid [14] it was 4.5 µM; with MCF7 [6] it was greater than 10 µM; with MCF7 [8] it was 4.7 µM. Also, the IC50 with MCF7 [12] is 0.1 µM.
